Only some compounds are listed: those with a hit (about 4.1% of all), similar ones and a draw of the others.
UPR XBP1 act – activators of adaptive arm of unfolded protein response (XBP1). CHO-XBP1 luciferase reporter, IRE1-XBP1 UPR activation, luminescence; percent of tunicamycin response, DMSO as zero. activation, % at 20 µM. 330,000 tested, 0.33% active. AID 463104;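 active = versus positive control, 20 µM dose yields 30% or more activation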;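 note: 100% = tunicamycin at 10 µg/mL and 0% = DMSO only wells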
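Assay system: CHO-XBP1 luciferase reporter cells; Schedule: 6 h treatment, 37 °C; Detection: glow luminescence from Steady-Glo reagent; Benchmarks: high control tunicamycin 10 µg/mL final, low control DMSO vehicle only.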
UBC13 polyUb – blocks human UBC13 polyubiquitin chain formation; TR-FRET; inhibition, % at 20 µM; 330,000 tested, 0.47% active; in the data active = inhibition above about 45%, passing the limit was not always enough
Target sequence (P61088 whole entry, looked up): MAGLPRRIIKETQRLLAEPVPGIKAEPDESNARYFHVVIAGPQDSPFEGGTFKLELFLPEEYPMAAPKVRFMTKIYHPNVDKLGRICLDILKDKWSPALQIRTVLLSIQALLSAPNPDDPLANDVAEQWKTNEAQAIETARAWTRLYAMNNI
Apaf1 inhib – human Apaf-1 inhibition. O14727. reconstituted apoptosome caspase-3 activity, DEVD-Rh110 fluorescence. inhibition, % at 20 µM. 330,000 tested, 0.71% active; active = inhibition of at least 40% at 20 µM;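 note: plate controls were DMSO wells for no effect and DEVD-CHO caspase inhibitor wells for full effect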
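Material: reconstituted apoptosome with Apaf-1, cytochrome c, caspase-9, procaspase-3, dATP / Buffer or medium: pH 7.5 Hepes buffer with CHAPS, BSA, DTT / Also added: cytochrome c with DEVD-Rh110 / Schedule: compound with Apaf-1, dATP, procaspase-3 30 min, then 50 min reaction, room temperature / Technique: rhodamine 110 fluorescence at Ex 480/Em 540 nm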
Mdm2 MdmX PPI – disrupts the human Mdm2-MdmX interaction. SaOS-2 split-luciferase Mdm2/MdmX complementation, luminescence. inhibition, % at 8 µM. 330,000 tested, 3% active;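 active = inhibition of at least 50% at 8 µM in the primary screen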
UPR CHOP act – activators of apoptotic arm of unfolded protein response (CHOP) | CHO-CHOP luciferase reporter, UPR activation, luminescence; percent of tunicamycin response over DMSO baseline | 330,000 tested, 0.34% active | activation, % at 10 µM | AID 449763;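 active = at 10 µM dose, activation of 40% or more, normalized to positive control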;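 note: 100% = tunicamycin at 10 µg/mL and 0% = DMSO alone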
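Assay system: CHO-CHOP cells, stable luciferase reporter of PERK-eIF2a-CHOP signalling / Buffer or medium: F12 plus 10% serum / Compound dosing: one dose, 10 µM in 0.5% DMSO / Times: 6 h compound treatment, 37 °C / Technique: luciferase luminescence / Read-out: % reporter activation, DMSO baseline versus tunicamycin full activation / Benchmarks: tunicamycin and DMSO controls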
Mdm2 MdmX conf – human Mdm2/MdmX binding inhibition, confirmed; 10,000 tested, 55% active; inhibition, % at 8 µM; luminescent assay; shares compounds with Mdm2 MdmX PPI; AID 489028; in the data active = inhibition above about 40%
Full FLuc ctr – full-length luciferase inhibition in Mdm2/MdmX counter-screen; AID 504607; shares compounds with Mdm2 MdmX PPI; inhibition, % at 8 µM; SaOS-2 full-length luciferase counterscreen, luminescence; 6,200 tested, 77% active;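 active = mean inhibition at 8 µM reaching about 37%, which flags the compound as non-specific, limit read from the data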;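 note: p53-null SaOS-2 cells with luciferase driven by a doxycycline-inducible promoter; compound on cells about two nights before reading with doxycycline added after day one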
* hit, by the source's call; i = inactive; x = no result given.

SMILES	UPR XBP1 act	UBC13 polyUb	Apaf1 inhib	Mdm2 MdmX PPI	UPR CHOP act	Mdm2 MdmX conf	others
O=C(NCc1ccc(OC(F)(F)F)cc1)C1CC2Cn3c(nc4ccccc43)C2N1c1ccccc1 (stereo unspecified)	1	5	-7	3	1	x
COc1cc2oc(=O)cc(-c3ccc(-c4ccc(CO)cc4)cc3)c2c(OC)c1OC	0	x	19	68*	0	64*	Full FLuc ctr=48*
COc1cc(/C=N/NC(=O)c2ccc(COc3cc(C)ccc3C(C)C)cc2)cc(OC)c1O	-3	-1	-10	27	-1	x
Cc1c(C(=O)NC(=S)Nc2ccc(NC(=O)c3cccs3)cc2)oc2ccccc12	13	-5	-6	62*	2	11
O=C1C=CCC(/C=C/c2ccccc2)O1 (stereo unspecified)	-5	0	3	61*	3	48*	Full FLuc ctr=12
N#CC(C#N)=c1ccc2c(c1)NC1(CCCCC1)N=2	1	-422	29	71*	12	50*	Full FLuc ctr=20
Nc1cc(N)c(OCC(F)(F)F)cc1OCC(F)(F)F	-2	-74	84*	78*	-1	14
CCc1ccccc1OCC(=O)Nc1cc(S(=O)(=O)N2CCOCC2)ccc1N1CCCCC1	-1	2	20	52*	4	41*	Full FLuc ctr=83*
CN(CC(=O)Nc1cccc(F)c1)C(=O)CSc1ccccc1F	-3	2	13	1	1	x
CN(C)c1ccc(/C=C/c2ccc3ccccc3[n+]2C)cc1	2	i	18	87*	9	82*	Full FLuc ctr=13
CCc1nc(SCC(=O)Nc2nnc(CC(C)C)s2)n[nH]1	0	2	-5	11	-2	x
CC(=O)N1CCN(C(=O)c2cc(S(=O)(=O)N3CCN(c4ccccc4)CC3)ccc2Cl)CC1	-4	0	3	-10	2	x
NS(=O)(=O)c1ccc(N=Nc2c(-c3ccccc3)[nH]n(-c3nc(-c4ccccc4)cs3)c2=O)cc1	1	-67	1	81*	15	28
C=CCNC(=O)C(=O)c1cccn1-c1ccsc1C(=O)OC	-3	-14	-3	20	-1	x
CCn1c(=O)c([N+](=O)[O-])c(NC2CCS(=O)(=O)C2)c2ccccc21 (stereo unspecified)	-3	2	-162	7	1	x
CCN(CC)CCCn1c2c(c(SCC(=O)Nc3ccc(OC(F)(F)F)cc3)nc1=O)CCC2	-1	12	11	15	-2	x
COc1ccc(C(=O)COC(=O)c2sccc2C)cc1OC	6	12	-3	13	7	x
Cc1cccc(N2CCN(C(=O)c3cc4c(=O)n(C)c5ccccc5c4n3C)CC2C)c1 (stereo unspecified)	-1	2	20	52*	0	17
COCCn1c(SCC(=O)Nc2ccc(F)cc2)nc2c([nH]c3ccccc32)c1=O	-5	-21	4	2	-2	x
COc1ccc(-n2nc(C(=O)NCC(=O)Nc3cc(OC)c(OC)c(OC)c3)c3ccccc3c2=O)cc1	19	0	18	52*	1	33
O=C(Nc1cccc2ncccc12)c1ccco1	1	-5	4	5	0	x
CCN1CCN(C(CNS(=O)(=O)c2ccc(Cl)cc2)c2ccccc2)CC1 (stereo unspecified)	-5	8	0	-12	3	x
CCC(C)NC(=O)c1c(N)n(/N=C/c2cccnc2)c2nc3ccccc3nc12 (stereo unspecified)	17	30	16	65*	7	60*	Full FLuc ctr=61*
Cn1c(=O)c2sccc2n2c(CCCC(=O)NCc3ccco3)nnc12	-3	8	-15	7	0	x
O=C(Nc1ccc(NC(=O)c2ccc(Cl)cc2Cl)cc1)c1cccs1	2	11	-6	72*	-1	22
SMILES	UPR XBP1 act	UBC13 polyUb	Apaf1 inhib	Mdm2 MdmX PPI	UPR CHOP act	Mdm2 MdmX conf	others
CC(C)Cc1csc(NC(=O)c2ccc(Br)cc2)c1C(=O)O	3	-12	0	7	1	x
O=C(N/N=C/c1ccc(O)cc1)Nc1cccc2nsnc12	16	6	-4	71*	2	66*	Full FLuc ctr=62*
COc1cc(/C=C/c2ccc3cccc(O)c3n2)c(Br)cc1O	26	-10	7	98*	19	39	Full FLuc ctr=29
COc1cccc(CNC(=O)CCC2CCCN(C(=O)c3ccc(OC)c(F)c3)C2)c1 (stereo unspecified)	0	-3	-20	4	-1	x
COCCN(C(=O)c1snc(C(N)=O)c1N)C(C(=O)NC1CCCCC1)c1ccc(F)cc1 (stereo unspecified)	-3	5	8	-3	0	x
CC(C)(C)c1ccc(NC(=O)COC(=O)c2ccc(NS(=O)(=O)c3ccc(F)c(F)c3)cc2)cc1	-4	-17	16	10	-1	x
CC(=O)c1c(C)[nH]c(C(=O)OCC(=O)Nc2cccc(S(=O)(=O)N3CCCC3)c2)c1C	0	-4	4	7	4	x
CCOc1ccc2nc(N/C(N)=N/C(=S)Nc3cccc(C)c3)nc(C)c2c1	3	-9	1	8	1	x
CCN(CC)CCOc1ccc2c(c1)C(=NO)c1cc(OCCN(CC)CC)ccc1-2	-5	10	-8	96*	-1	91*	Full FLuc ctr=44*
O=C(/C=C/C=C/c1ccccc1)CC1(O)C(=O)N(CCc2ccccc2)c2ccccc21 (stereo unspecified)	-1	0	24	53*	-1	-1
CCOc1cc(-c2c(C#N)c(N)nc3c2CCCC3)ccc1O	3	4	14	34	1	x
Cc1ccc(S(=O)(=O)Nc2c(C)cc(C)nc2Cl)cc1	-4	2	11	-2	1	x
CCCn1c2c(c(=N)c3c1CCC3)CCC2	-1	8	-12	1	0	x
Clc1cccc(-c2ccc(-c3nc4ccccn4c3NCc3ccccc3)cc2)c1	0	4	36	59*	15	-57
Cc1ccc(N(CC(=O)NCc2ccc(F)cc2)S(=O)(=O)c2c(C)nn(C)c2C)cc1	-5	-1	3	64*	0	63*	Full FLuc ctr=63*
CCc1ccc(/C=C2\SC(=S)N(CCC(=O)N3CCN(C)CC3)C2=O)cc1	4	0	18	40	2	x
COc1cccc(CN(C)C(=O)c2cccc(S(=O)(=O)NCc3ccccc3)c2)c1OC	-4	-2	11	-10	-1	x

Assay outcomes as filed in PubChem.
